ChEMBL document CHEMBL4368880, “Synthesis and biological evaluation of 3-(1,3,4-oxadiazol-2-yl)-1,8-naphthyridin-4(1H)-ones as cisplatin sensitizers” (Medchemcomm, 2018)

What was measured:
[1] = tested on: HCT-116; assay: Growth inhibition of human HCT116 cells at 5 uM after 24 hrs by MTT assay relative to control; assay type: functional; settings: HCT-116, 24 h, read-out: GI
How it was run: (§1)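 Monolayers seeded 24 h before treatment, then exposed to compound, with DMEM or RPMI 1640 plus 10% FBS as growth medium. MTT (5 mg mL–1 stock) incubated 2–4 h at 37 °C, formazan dissolved in DMSO, and absorbance read at 570 nm. Growth inhibition reported as % of control.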

[2] = tested on: HCT-116; assay: Growth inhibition of human HCT116 cells at 10 uM after 24 hrs by MTT assay relative to control; assay type: functional; settings: HCT-116, 24 h, read-out: GI; how it was run: as §1
[3] = tested on: HCT-116; assay: Growth inhibition of human HCT116 cells at 2.5 uM after 24 hrs by MTT assay relative to control; assay type: functional; settings: HCT-116, 24 h, read-out: GI; how it was run: as §1
[4] = tested on: HCT-116; assay: Potentiation of cisplatin-induced antiproliferative activity against human HCT116 cells assessed as cell growth inhibition at 2.5 uM preincubated for 24 hrs followed by 2.5 uM cisplatin addition and measured after 48 hrs by MTT assay (reference value: 26.98 +/-2.84%); assay type: functional; settings: read-out: GI
[5] = tested on: L02; assay: Cytotoxicity against human LO2 cells assessed as reduction in cell growth at 5 to 10 uM after 24 hrs by MTT assay; assay type: cell-based; settings: l02, 24 h
[6] = tested on: HeLa; assay: Growth inhibition of human HeLa cells at 10 uM after 24 hrs by MTT assay relative to control; assay type: functional; settings: read-out: GI; how it was run: as §1
[7] = tested on: MCF7; assay: Growth inhibition of human MCF7 cells at 5 uM after 24 hrs by MTT assay relative to control; assay type: functional; settings: MCF7, 24 h, read-out: GI; how it was run: as §1
[8] = tested on: KB; assay: Growth inhibition of human KB cells at 5 uM after 24 hrs by MTT assay relative to control; assay type: functional; settings: read-out: GI; how it was run: as §1
[9] = tested on: A549; assay: Growth inhibition of human A549 cells at 10 uM after 24 hrs by MTT assay relative to control; assay type: functional; settings: A549, 24 h, read-out: GI; how it was run: as §1
[10] = tested on: A549; assay: Growth inhibition of human A549 cells at 5 uM after 24 hrs by MTT assay relative to control; assay type: functional; settings: A549, 24 h, read-out: GI; how it was run: as §1
[11] = tested on: HepG2; assay: Growth inhibition of human HepG2 cells at 10 uM after 24 hrs by MTT assay relative to control; assay type: functional; settings: HepG2, 24 h, read-out: GI; how it was run: as §1
[12] = tested on: HepG2; assay: Growth inhibition of human HepG2 cells at 5 uM after 24 hrs by MTT assay relative to control; assay type: functional; settings: HepG2, 24 h, read-out: GI; how it was run: as §1
[13] = tested on: MCF7; assay: Growth inhibition of human MCF7 cells at 10 uM after 24 hrs by MTT assay relative to control; assay type: functional; settings: MCF7, 24 h, read-out: GI; how it was run: as §1
[14] = tested on: HeLa; assay: Growth inhibition of human HeLa cells at 5 uM after 24 hrs by MTT assay relative to control; assay type: functional; settings: read-out: GI; how it was run: as §1
[15] = tested on: KB; assay: Growth inhibition of human KB cells at 10 uM after 24 hrs by MTT assay relative to control; assay type: functional; settings: read-out: GI; how it was run: as §1

| SMILES | inhibition of growth at 5 µM [1] [%] | inhibition of growth at 10 µM [2] [%] | inhibition of growth at 2.5 µM [3] [%] | inhibition of growth at 2.5 µM [4] [%] | Activity [5] | inhibition of growth at 10 µM [6] [%] | inhibition of growth at 5 µM [7] [%] | inhibition of growth at 5 µM [8] [%] | inhibition of growth at 10 µM [9] [%] | inhibition of growth at 5 µM [10] [%] | inhibition of growth at 10 µM [11] [%] | inhibition of growth at 5 µM [12] [%] | inhibition of growth at 10 µM [13] [%] | inhibition of growth at 5 µM [14] [%] | inhibition of growth at 10 µM [15] [%] |
| --- | --- | --- | --- | --- | --- | --- | --- | --- | --- | --- | --- | --- | --- | --- | --- |
| O=c1c(-c2nnc(-c3ccc(F)cc3)o2)c[nH]c2ncc(-c3cccnc3)cc12 | 11.1 | 19.7 | 9.87 | 20.1 | Non-Toxic | – | – | – | – | – | – | – | – | – | – |
| O=c1c(-c2nnc(-c3ccc(Cl)cc3)o2)c[nH]c2ncc(-c3ccccc3)cc12 | 12.3 | 21.6 | 9.81 | 29.8 | Non-Toxic | 31.3 | 11.9 | 2.15 | 9.77 | 1.44 | 14.9 | 5.1 | 26.9 | 3.55 | 19.5 |
| N#Cc1ccc(-c2cnc3[nH]cc(-c4nnc(-c5ccc(F)cc5)o4)c(=O)c3c2)cc1 | 12.6 | 18.9 | 10.2 | 25.6 | Non-Toxic | – | – | – | – | – | – | – | – | – | – |
| CS(=O)(=O)c1ccc(-c2cnc3[nH]cc(-c4nnc(-c5ccncc5)o4)c(=O)c3c2)cc1 | 5.61 | 7.83 | 2.64 | 29.2 | Non-Toxic | 18.4 | 2.35 | 2.16 | 12.1 | 6.76 | 6.65 | 3.49 | 4.27 | 7.08 | 3.02 |
| CS(=O)(=O)c1ccc(-c2cnc3[nH]cc(-c4nnc(-c5cccnc5)o4)c(=O)c3c2)cc1 | 9.26 | 14.7 | 4.32 | 28.6 | Non-Toxic | – | – | – | – | – | – | – | – | – | – |
| CS(=O)(=O)c1ccc(-c2cnc3[nH]cc(-c4nnc(-c5ccc(F)cc5)o4)c(=O)c3c2)cc1 | 14.9 | 18.6 | 10.7 | 39.5 | Non-Toxic | 15.7 | 3.78 | 2.55 | 3.59 | 3.11 | 11.1 | 9.45 | 8.1 | 8.47 | 7.58 |
| CS(=O)(=O)c1ccc(-c2cnc3[nH]cc(-c4nnc(-c5ccccc5)o4)c(=O)c3c2)cc1 | 8.6 | 15.7 | 0.53 | 27.2 | Non-Toxic | 17.5 | 1.38 | 4.38 | 9.51 | 8.17 | 6.98 | 5.46 | 2.83 | 8.58 | 5.2 |
| O=c1c(-c2nnc(-c3ccc(F)cc3)o2)c[nH]c2ncc(-c3ccncc3)cc12 | 10.9 | 20.5 | 7.54 | 19.6 | Non-Toxic | – | – | – | – | – | – | – | – | – | – |
| CS(=O)(=O)c1ccc(-c2cnc3[nH]cc(-c4nnc(-c5ccc(Cl)cc5)o4)c(=O)c3c2)cc1 | 16.4 | 17 | 2.06 | 24.9 | Non-Toxic | 1.64 | 0.86 | 2.15 | 26.8 | 23.8 | 11.6 | 11.2 | 13.1 | 1.07 | 9.3 |
| O=c1c(-c2nnc(-c3ccc(Cl)cc3)o2)c[nH]c2ncc(-c3cccnc3)cc12 | 15.9 | 11.8 | 10.4 | 20.1 | Non-Toxic | – | – | – | – | – | – | – | – | – | – |
| N#Cc1ccc(-c2cnc3[nH]cc(-c4nnc(-c5ccc(Cl)cc5)o4)c(=O)c3c2)cc1 | 17.9 | 18.3 | 13.7 | 35.4 | Non-Toxic | 13.7 | 4.65 | 7.35 | 12.5 | 7.6 | 12.7 | 11.5 | 19.7 | 4.8 | 9.73 |
| CS(=O)(=O)c1ccc(-c2cnc3[nH]cc(-c4nnc(-c5ccccn5)o4)c(=O)c3c2)cc1 | 11.3 | 16.2 | 5.37 | 34.3 | Non-Toxic | – | – | – | – | – | – | – | – | – | – |
